From PubChem BioAssay
KCNK9 block = inhibitors of human KCNK9 two-pore domain potassium channel | Q9NPC2 | HEK293 KCNK9, FluxOR thallium flux fluorescence; active compounds read low | hit rate 1.2% among 310,000 | AID 488922 | B-score at 10 µM;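 active = ratio B-score over 3 SD below the library mean, with starting fluorescence within 5 SD of its mean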;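 also: negative B-score means less thallium flux so channel inhibition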
Kir21 inh = inhibitors of mouse Kir2.1 inward-rectifier potassium channel; hit rate 0.85% among 310,000; HEK293-Kir2.1, FluxOR thallium flux fluorescence; active compounds read low; B-score at 10 µM; P35561; AID 1672;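 active = fluorescence ratio B-score at or below minus 3 SD of library scores, with starting-brightness B-score within 2 SD, cut at about -4.2 in these data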;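 also: channel flux triggered by added potassium and thallium sulfate stimulus; B-score of peak minus minimum fluorescence over baseline after thallium stimulus; more negative B-score means stronger Kir2.1 block with less thallium influx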
hERG protect = compounds protecting human hERG from proarrhythmic drug block; Q12809; CHO-hERG, FluxOR thallium flux, dofetilide IC70 present; activation (rescue from dofetilide block), less the hit threshold, % at 10 µM; hit rate 0.51% among 310,000;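 active = activation above the mean of controls blocked by dofetilide plus 5 SD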;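 also: thallium influx through hERG after potassium depolarization seen as dye fluorescence rise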
KCNQ1 inh = inhibitors of human KCNQ1 potassium channel; hit rate 1.3% among 310,000; AID 2642; B-score at 10 µM; CHO-K1 KCNQ1, FluxOR thallium flux fluorescence; active compounds read high;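 active = compounds whose thallium flux B-score, printed positive for inhibition, exceeds three library SD while starting fluorescence stays within three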;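 also: channel opened by potassium depolarization with thallium stimulus after 20 min compound exposure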
KCNQ1 pot = human KCNQ1 channel potentiation or activation. P51787. CHO-K1 KCNQ1, thallium flux FluxOR fluorescence; active compounds read high. B-score at 10 µM. hit rate 0.35% among 310,000. AID 2648;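 active = fluorescence ratio B-score, a plate-corrected score, at least three library SD, with initial intensity B-score within 5 SD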
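Schedule – 37 °C overnight plating, 90-min dark dye load, 20-min compound pretreatment · System – stable KCNQ1 CHO-K1 line · Probe or stimulus – thallium- and potassium-containing depolarizing buffer · Measured by – kinetic FluxOR fluorescence, 10 s baseline plus 110 s post-stimulus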
KCNK3 block = human KCNK3 channel inhibition, primary screen; O14649; CHO-KCNK3 thallium flux, FluxOR fluorescence; active compounds read low; B-score at 10 µM; hit rate 0.84% among 340,000; AID 602410;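 active = B-score under library mean minus 4 SD, starting fluorescence ratio at most library mean plus 5 SD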;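 also: more negative B-score means stronger inhibition of thallium flux through KCNK3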
KCNK3 confirm = human KCNK3 channel inhibition, confirmation assay | shares compounds with KCNK3 block | ratio percent of control, % at 10 µM | hit rate 99% among 2,400 | AID 651638 | CHO-KCNK3 thallium flux, FluxOR fluorescence; 0% buffer, 100% carvedilol maximal block;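 active = ratio percent of control, averaged over triplicates, above buffer control mean plus 5 SD, cut at about 64% in these data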;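 also: ratio is the fluorescence rise from min to max over baseline after thallium stimulus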
KCNK3 uninduced = activity in cells without induced KCNK3 expression; hit rate 40% among 2,400; shares compounds with KCNK3 block; non-induced KCNK3 parental cells, FluxOR thallium flux; active compounds read low; thallium flux ratio (lower = more inhibition) at 10 µM; AID 651747;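 active = thallium flux ratio, averaged over three wells, more than 5 SD below the buffer control mean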;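 also: host cells are CHO cells without KCNK3 induction; ratio is peak minus trough fluorescence over baseline then normalized to buffer controls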
An asterisk follows results filed as active; i = inactive; / = no result given. A selection: hits, their analogues and other compounds. The true share with any hit is near 3.7%.

SMILES | KCNK9 block | Kir21 inh | hERG protect | KCNQ1 inh | KCNQ1 pot | KCNK3 block | KCNK3 confirm | KCNK3 uninduced
CCN(CC)C(=O)Cn1cc(C(=O)C(=O)NCCCn2ccnc2)c2ccccc21 | i | 0.68 | -20.5 | i | i | i | / | /
C=CCn1c(SCC(=O)c2cccs2)nc2sc(CC)cc2c1=O | i | 0.04 | -9.0 | i | i | -10.8* | 127.7* | i
COc1ccccc1/C=C/C1C(C(=O)OCC(C)C)=C(C)N=C2SCCC(=O)N21 (stereo not given) | i | 0.39 | -3.0 | i | i | -9.33* | 92.3* | 0.16*
CN(C)C(=O)c1ccccc1Sc1ccc(Cl)cc1Cl | i | -4.16 | -12.1 | i | i | i | / | /
O=C(Nc1ccccc1N1CCOCC1)c1cc2c(s1)CCCCC2 | i | 0.4 | -5.4 | i | i | -10.4* | 118.3* | i
CCOC(=O)CN1C(=O)/C(=C/c2c(F)cccc2Cl)Oc2ccccc21 | -7.81* | -0.64 | -6.5 | 6* | i | -8.8* | 123.3* | i
CCCN1CCN(C(=O)C(NC(=O)c2ccco2)C(C)C)CC1 (stereo not given) | i | -1.61 | -3.6 | i | i | i | / | /
O=C(Nc1ccccc1[N+](=O)[O-])c1cccc(N2C(=O)CCC2=O)c1 | i | -0.07 | -2.6 | i | i | i | / | /
CCC(CO)Nc1nc2ccc(Cl)cc2c2ccccc12 (stereo not given) | i | 0.05 | -6.9 | i | i | -9.16* | 98.3* | i
Cc1ccc2c(c1C)OC(=O)CC2c1ccccc1 (stereo not given) | i | 0.15 | -5.3 | i | i | i | / | /
Clc1ccccc1/C=C/C=N/Nc1nc(N2CCOCC2)nc(N2CCOCC2)n1 | i | -0.47 | -18.6 | i | i | -10.4* | 94.0* | i
CCOc1ccc(OCC(=O)OCC(=O)NNC(=O)c2ccc([N+](=O)[O-])cc2)cc1 | i | 0.06 | -9.6 | i | i | i | / | /
CC(C)(C)OC(=O)C[C@@H]1C/C=C\C[C@H](CC(=O)NCCO)C(=O)NC[C@H](c2ccccc2)OC1=O | / | / | / | / | / | i | / | /
O=c1ccc(Cl)n[nH]1 | i | 0.05 | -3.0 | i | i | i | / | /
O=C(c1ccccc1)c1nn(-c2cccc(Cl)c2)c2nc(-c3ccccc3)cc(=O)n12 | i | 1.82 | -7.6 | i | i | -20.5* | 118.0* | 0.152*
CCCCn1c(N)c(-c2nc3ccccc3s2)c2c([N+](=O)[O-])nn(CC)c(=O)c21 | i | 2.02 | -5.8 | i | i | -10.8* | 122.0* | 0.135*
COc1ccc(C(=O)Nn2c(SCC(=O)N3CCC(C)CC3)nc3ccccc3c2=O)cc1 | i | 0.3 | -10.4 | i | i | i | / | /
CN(C)C(=O)CCc1ccc2c3c([nH]c2c1)[C@]1(CCC2CCCC2)[C@@H](C(=O)N2CCOCC2)C[C@H](CC(=O)NC(C)(C)C)C(=O)N1CC3 | / | / | / | / | / | i | / | /
NC(N)=N/N=C/c1ccc(OCc2ccc(Cl)cc2)cc1 | i | -9.85* | -30.2 | 7* | i | -10.3* | 70.3* | i
CCOC(=O)C(=N/O)/C(C)=N/NC(=O)C(=O)Nc1ccc(Cl)cc1 | i | -0.94 | -31.4 | 9* | i | -10.8* | 120.3* | i
O=[N+]([O-])c1ccccc1/C=N\N1CCN(Cc2ccccc2Cl)CC1 | i | -1.33 | -7.7 | i | i | -8.95* | 99.3* | i
COC(=O)CSc1nc(C2CC2)cc(C(F)(F)F)c1C#N | i | -1.96 | -12.0 | i | i | i | / | /
CC(C)(C)c1ccc(OCCn2nc(C(=O)O)c3ccccc3c2=O)cc1 | i | -0.03 | -7.7 | i | i | -9.08* | 112.3* | i
NC(=O)C1CC(=O)N(c2ccc(OCc3c(Cl)cccc3Cl)cc2)C1 (stereo not given) | i | 0.41 | -12.0 | i | i | i | / | /
Cc1cccc(/C=C/c2nc3ccccc3c(=O)[nH]2)c1 | i | -0.38 | -8.4 | i | i | -9.42* | 87.3* | i
SMILES | KCNK9 block | Kir21 inh | hERG protect | KCNQ1 inh | KCNQ1 pot | KCNK3 block | KCNK3 confirm | KCNK3 uninduced
CCOc1ccccc1OCCCOc1ccc([N+](=O)[O-])cc1Cl | i | -0.4 | 2.6 | i | i | -9.79* | 109.7* | i
CC1(C)CC(=O)C2=C(C1)Nc1ccccc1S2 | i | 0.71 | -15.4 | i | i | i | / | /
Cc1cc(C)nc(NS(=O)(=O)c2ccc(NC(=O)C3(c4ccc([N+](=O)[O-])cc4)CCCC3)cc2)n1 | i | 0.68 | -5.4 | i | i | i | / | /
CCNC(=O)/C(=C/c1cccc([N+](=O)[O-])c1)NC(=O)c1ccc(C)cc1 | i | 2.38 | 2.4 | i | i | i | / | /
CNS(=O)(=O)c1cccc(C(=O)OCc2cc(=O)n3cc(Br)ccc3n2)c1 | i | 0.36 | -13.7 | i | i | i | / | /
CN1CCN(C2Cc3cc(F)ccc3Sc3ccc(Cl)cc32)CC1 (stereo not given) | i | -1.8 | -14.2 | i | i | -10.1* | 113.7* | i
CC(NC(=O)CN(c1cccc(C(F)(F)F)c1)S(C)(=O)=O)c1ccccc1 (stereo not given) | i | -0.06 | -3.9 | i | i | i | / | /
CCc1nc(Nc2ccccc2OC)c2oc3ccccc3c2n1 | i | 0.27 | -5.3 | i | i | -9.16* | 116.3* | 0.145*
COc1cc(C(CC(=O)Nc2ccc(Cl)cn2)N2Cc3ccccc3C2=O)cc(OC)c1OC (stereo not given) | i | 0.43 | -3.8 | i | i | i | / | /
O=C(c1cc2nc(-c3ccc(F)cc3)cc(C(F)(F)F)n2n1)N1CCCCC1c1cccnc1 (stereo not given) | i | 0.44 | -23.0 | i | i | -10.9* | 120.7* | 0.142*
COc1ccc(N2CCN(C(=O)Cc3cccs3)CC2)cc1 | i | -0.15 | 3.1 | i | i | -9.47* | 75.0* | i
CN(c1ccc(Cl)cc1)c1cc(=O)n(C)c2ccccc12 | i | -7.03* | -4.6 | i | i | -8.78* | 97.7* | i
CC(=O)N1c2ccc(S(=O)(=O)N3CCCCC3)cc2CC1C(=O)Nc1cccc(C)c1 (stereo not given) | i | -1.69 | -7.8 | i | i | -11.2* | 95.0* | i
Cc1nn(Cc2ccccc2Cl)c(C)c1NC(=O)NC12CC3CC(CC(C3)C1)C2 | i | 0.68 | -9.0 | i | i | -8.87* | 119.0* | 0.144*
O=C(Nc1ccccc1N1CCOCC1)c1cccc(Oc2ccccc2)c1 | i | 0.02 | -6.7 | i | i | -9.59* | 96.3* | i
O=C1CCSc2ccc(Cl)cc2N1Cc1ccccc1 | i | -1.47 | -5.4 | i | i | i | / | /
